{
  "source": "ChEMBL document CHEMBL1125427",
  "about": "“Synthesis of 3-(2-pyridylethyl)benzoxazolinone derivatives: potent analgesic and antiinflammatory compounds inhibiting prostaglandin E2” (1992)",
  "format_in_all_cases": "functional",
  "key": {"Mus musculus [1]": {"test_system": "Mus musculus", "experiment": "The compound was evaluated for inhibition of edema induced by histamine at 10 mg/mL", "outline": "(§1)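 Female albino mice (22 ± 2 g, local breed), six per group, housed in eights with free food and water, acclimatised at least 2 days. Compound given orally at 100 mg/kg; 60 min later 0.01 mL of the phlogistic agent (histamine or serotonin) injected subcutaneously into the right hind paw plantar surface. Paw edema measured with a dial thickness gauge; effect expressed as percent inhibition.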"}, "Mus musculus [2]": {"test_system": "Mus musculus", "experiment": "The compound was evaluated for inhibition of edema induced by serotonin at 250 ug/mL", "outline": "as §1"}, "Mus musculus [3]": {"species": "Mus musculus", "experiment": "Analgesic activity in mice", "set-up": "concentration or dose not given beside the values", "outline": "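Female albino mice (22 ± 2 g, local breed), groups of eight, dosed orally at 100 mg/kg as a suspension in 5% gum arabic syrup. After 1 h, 3% acetic acid was given ip at 300 mg/kg. Stretches were counted over 10 min, starting 5 min after injection. Percent activity = |n − n'|/n × 100 against syrup-only controls (n = 6).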"}, "Mus musculus [4]": {"test_system": "Mus musculus", "experiment": "Gastric ulcerogenic activity at a dose of 100 mg/kg", "outline": "(§2)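 Mice fasted 24 h with water available. Compound in methyl cellulose vehicle given by oral gavage at 0.5 mL/100 g body weight. Animals were killed after 4 h and stomachs examined for lesions under a dissecting microscope. Read-out: ulcer incidence per group of 8 and lesion length (mm/mouse ± SE).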"}, "Mus musculus [5]": {"test_system": "Mus musculus", "experiment": "Gastric ulcerogenic activity at a dose of 30 mg/kg", "outline": "as §2"}, "Mus musculus [6]": {"test_system": "Mus musculus", "experiment": "Gastric ulcerogenic activity at a dose of 300 mg/kg", "outline": "as §2"}, "Mus musculus [7]": {"test_system": "Mus musculus", "experiment": "Intestinal ulcerogenic activity at a dose of 100 mg/kg", "outline": "(§3)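 Fed animals were gavaged with compound on 3 consecutive days and killed 24 h after the last dose. Intestines were examined for ulcers. Read-out: ulcer incidence per group of 8 and lesion length (mm/mouse ± SE).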"}, "Mus musculus [8]": {"test_system": "Mus musculus", "experiment": "The compound was evaluated for inhibition of edema induced by PGE at […]", "outline": "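Mice, six per group, dosed orally at 100 mg/kg. After 60 min, PGE2 (20 μg/0.01 mL) was injected subcutaneously into the right hind paw plantar surface. Edema was measured with a dial thickness gauge and the effect expressed as percent inhibition.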"}, "Mus musculus [9]": {"test_system": "Mus musculus", "experiment": "The compound was evaluated for inhibition of edema induced by arachidonic acid at 1 mg/mL", "outline": "(§4)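 Mice, six per group, dosed orally at 100 mg/kg. After 60 min, 0.01 mL of phlogistic agent (arachidonic acid or bradykinin) was injected subcutaneously into the right hind paw plantar surface. Edema was measured by dial thickness gauge and the effect expressed as percent inhibition.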"}, "Mus musculus [10]": {"test_system": "Mus musculus", "experiment": "Antiinflammatory activity against CPE in mice following peroral administration of 30 mg/kg", "conditions": "route oral", "outline": "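Female albino mice (22 ± 2 g), six per group, dosed orally. After 60 min, 0.01 mL of 2% carrageenan was injected subcutaneously into the right hind paw plantar surface. Edema was read with a dial thickness gauge 3 h later. ED50 was given in mg/kg po with 95% confidence limits.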"}, "Mus musculus [11]": {"test_system": "Mus musculus", "experiment": "Intestinal ulcerogenic activity at a dose of 300 mg/kg", "outline": "as §3"}, "Mus musculus [12]": {"test_system": "Mus musculus", "experiment": "Intestinal ulcerogenic activity at a dose of 30 mg/kg", "outline": "as §3"}, "Mus musculus [13]": {"test_system": "Mus musculus", "experiment": "Gastric ulcerogenic activity at a dose of 300 mg/kg: group of 8 mice were considered for the test", "outline": "as §2"}, "Mus musculus [14]": {"test_system": "Mus musculus", "experiment": "Gastric ulcerogenic activity at a dose of 30 mg/kg: group of 8 mice were considered for the test", "outline": "as §2"}, "Mus musculus [15]": {"test_system": "Mus musculus", "experiment": "Intestinal ulcerogenic activity at a dose of 100 mg/kg: group of 8 mice were considered for the test", "outline": "as §3"}, "Mus musculus [16]": {"test_system": "Mus musculus", "experiment": "Intestinal ulcerogenic activity at a dose of 300 mg/kg: group of 8 mice were considered for the test", "outline": "as §3"}, "Mus musculus [17]": {"test_system": "Mus musculus", "experiment": "Intestinal ulcerogenic activity at a dose of 30 mg/kg: group of 8 mice were considered for the test", "outline": "as §3"}, "Mus musculus [18]": {"test_system": "Mus musculus", "experiment": "Gastric ulcerogenic activity at a dose of 100 mg/kg: group of 8 mice were considered for the test", "outline": "as §2"}, "Mus musculus [19]": {"test_system": "Mus musculus", "experiment": "The compound was evaluated for inhibition of edema induced by bradykinin at 100 ug/mL", "outline": "as §4"}, "Mus musculus [20]": {"test_system": "Mus musculus", "experiment": "Inhibitory activity against carrageenan induced paw edema in mice", "set-up": "concentration or dose not given beside the values"}},
  "data": [
    {"smiles": "O=C(c1ccccc1Cl)c1cc2oc(=O)n(CCc3ccncc3)c2cc1Cl", "values": [
      {"measurement": "Inhibition", "setting": "Mus musculus [1]", "value": 9.3, "unit": "%"},
      {"measurement": "Inhibition", "setting": "Mus musculus [2]", "value": 8.4, "unit": "%"},
      {"measurement": "Analgesic activity", "setting": "Mus musculus [3]", "value": 92.61, "unit": "%"},
      {"measurement": "Lesion length", "setting": "Mus musculus [4]", "value": 0, "unit": "mm mice-1"},
      {"measurement": "Lesion length", "setting": "Mus musculus [5]", "value": 0, "unit": "mm mice-1"},
      {"measurement": "Lesion length", "setting": "Mus musculus [6]", "value": 0.4, "unit": "mm mice-1"},
      {"measurement": "Lesion length", "setting": "Mus musculus [7]", "value": 0, "unit": "mm mice-1"},
      {"measurement": "Inhibition", "setting": "Mus musculus [8]", "value": 55, "unit": "%"},
      {"measurement": "Inhibition", "setting": "Mus musculus [9]", "value": 43, "unit": "%"},
      {"measurement": "ED50", "setting": "Mus musculus [10]", "value": 30, "unit": "mg/kg"},
      {"measurement": "Lesion length", "setting": "Mus musculus [11]", "value": 0.4, "unit": "mm mice-1"},
      {"measurement": "Lesion length", "setting": "Mus musculus [12]", "value": 0, "unit": "mm mice-1"},
      {"measurement": "Ulcer incidence", "setting": "Mus musculus [13]", "value": 1, "unit": "number/group"},
      {"measurement": "Ulcer incidence", "setting": "Mus musculus [14]", "value": 0, "unit": "number/group"},
      {"measurement": "Ulcer incidence", "setting": "Mus musculus [15]", "value": 0, "unit": "number/group"},
      {"measurement": "Ulcer incidence", "setting": "Mus musculus [16]", "value": 0, "unit": "number/group"},
      {"measurement": "Ulcer incidence", "setting": "Mus musculus [17]", "value": 0, "unit": "number/group"},
      {"measurement": "Ulcer incidence", "setting": "Mus musculus [18]", "value": 0, "unit": "number/group"},
      {"measurement": "Inhibition", "setting": "Mus musculus [19]", "value": 12, "unit": "%"},
      {"measurement": "Inhibition", "setting": "Mus musculus [20]", "value": 49.6, "unit": "%"}
    ]}
  ]
}
